Experimental data collected from several papers.
Protocols differ between the studies behind these lines. In brackets after ≈: the same amount, converted by molar mass.

Compound | organism | test | system | setting | endpoint | result
CC(=O)N1CCN(c2ccc(OCC3COC(Cn4ccnc4)(c4ccc(Cl)cc4Cl)O3)cc2)CC1 (stereo not drawn) | Nakaseomyces glabratus | microbial growth, broth dilution | ATCC15126 | 48 h | MIC | 8 µg/mL (≈ 15.1 µM)
C/C(=N/NC(=O)c1cn(-c2ccccc2)nc1-c1ccc(Br)cc1)c1c(O)cc(C)oc1=O | Bacillus subtilis | microbial growth |  |  | MIC | 70 µg/mL (≈ 138 µM)
O=C(Nc1ccc2[nH]ccc2c1)c1ccc(COC(Cn2ccnc2)c2ccc(Cl)cc2Cl)cc1 (stereo not drawn) | Nakaseomyces glabratus | microbial growth, broth dilution |  |  | MIC80 | 128 µg/mL (≈ 253 µM)
C#CCOC(=O)ON=C1C=CC(=C(C#N)c2ccccc2)C=C1 | Nakaseomyces glabratus | microbial growth, broth dilution | ATCC15126 | 48 h | MIC | 16 µg/mL (≈ 52.6 µM)
O=C(Nc1cccc(Br)c1)c1ccc(COC(Cn2ccnc2)c2ccc(Cl)cc2Cl)cc1 (stereo not drawn) | Nakaseomyces glabratus | microbial growth, broth dilution |  |  | MIC80 | 0.125 µg/mL (≈ 0.229 µM)
CCOC(=O)/C=C1/SC(N/N=C/c2c(-c3ccc(OC)cc3)nc3ncccn23)=NC1=O | Bacillus subtilis | microbial growth, well diffusion | ATCC6051 | 100 µg/mL | inhibition zone | 11 mm
O=C(Nc1ccc(Cl)cc1)c1ccc(COC(Cn2ccnc2)c2ccc(Cl)cc2Cl)cc1 (stereo not drawn) | Nakaseomyces glabratus | microbial growth, broth dilution |  |  | MIC80 | 0.125 µg/mL (≈ 0.25 µM)
CC(=O)ON=C1C=CC(=C(C#N)c2ccccc2)C=C1 | Nakaseomyces glabratus | microbial killing, broth dilution | ATCC15126 | 48 h | MFC | 16 µg/mL (≈ 60.5 µM)
CC1(C)S[C@@H]2[C@H](NC(=O)[C@H](N)c3ccccc3)C(=O)N2[C@H]1C(=O)O | Bacillus subtilis | microbial growth |  |  | MIC | 2 µg/mL (≈ 5.72 µM)
O=C(Nc1ccc(F)cc1F)c1ccc(COC(Cn2ccnc2)c2ccc(Cl)cc2Cl)cc1 (stereo not drawn) | Nakaseomyces glabratus | microbial growth, broth dilution |  |  | MIC80 | 0.03 µg/mL (≈ 0.0597 µM)
C/C(=N/NC(=O)c1cn(-c2ccccc2)nc1-c1ccc(F)cc1)c1c(O)cc(C)oc1=O | Bacillus subtilis | microbial growth |  |  | MIC | 70 µg/mL (≈ 157 µM)
C#CCON=C1C=CC(=C(C#N)c2ccccc2)C=C1 | Nakaseomyces glabratus | microbial growth, broth dilution | ATCC15126 | 48 h | MIC | 16 µg/mL (≈ 61.5 µM)
O=C(Nc1ccc(Br)cc1)c1ccc(COC(Cn2ccnc2)c2ccc(Cl)cc2Cl)cc1 (stereo not drawn) | Nakaseomyces glabratus | microbial growth, broth dilution |  |  | MIC80 | 0.125 µg/mL (≈ 0.229 µM)
OC(Cn1cncn1)(Cn1cncn1)c1ccc(F)cc1F | Cryptococcus neoformans | microbial growth, broth dilution | H99 | 48 h | MIC | 8 µg/mL (≈ 26.1 µM)
C=CC(=O)ON=C1C=CC(=C(C#N)c2ccccc2)C=C1 | Nakaseomyces glabratus | microbial killing, broth dilution | ATCC15126 | 48 h | MFC | 16 µg/mL (≈ 57.9 µM)
